Measurements from paper PMC3458188 (ACS nano, 2012).

Assays:
[1] = Small angle X-ray scattering; assay type: physicochemical; conditions: 2 mM; -1 indicative of cylinders, -2 possibly bundling
In short: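 Synchrotron SAXS used 15 keV X-rays from a double-crystal monochromator and an offset CCD to cover a wide angle range. Samples at 2 mM were held in 1.5 mm quartz capillaries; incident flux was about 10^12 photons/s. Intensity was plotted on a relative scale against q = (4π/λ) sin(θ/2).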

[2] = Complete blood count and metabolic profiling 24 h after PA administration; assay type: in vivo, mice; conditions: 24 h after administration
In short: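 Blood was drawn from mice 24 h after PA or PBS administration and sent to an external laboratory for complete blood count and metabolic profiling. Groups were compared by two-way ANOVA with Bonferroni post-tests.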

[3] = 1H diffusion ordered spectroscopy; assay type: physicochemical; conditions: DOSY, D2O, ambient temperature; 5 mM KLAK PA alone or 2.5 mM KLAK PA and 2.5 mM PEG PA
In short: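 Coassembled by dissolving each PA separately in HFIP, mixing at least 15 min, lyophilizing, redissolving in water and lyophilizing again. 1H DOSY at 600 MHz and ambient temperature in 99.9% D2O, at constant total PA of 5 mM (single PA) or 2.5 mM + 2.5 mM (mixed). 32 points were acquired with a 7 μs 90-degree pulse.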

[4] = assay type: in vivo, athymic nude mice bearing MDA-MB-231 tumors; conditions: IP, Alexa 700-labelled KLAK PA
In short: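 Female athymic nude mice carried orthotopic MDA-MB-231 mammary tumours. Dialysed Alexa 700-conjugated PA (20 mg/kg, 1.8 mM; 2.5 μg dye) was given ip, ± 27 mg/kg coassembled PEG PA. Plasma was collected by tail bleed or terminal cardiac puncture, spun 10 000 rpm for 10 min, and read on a plate reader. Paraformaldehyde-fixed tissues were imaged as average radiant efficiency; n = 6 per time point.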

[5] = Cryogenic and conventional TEM of nanostructures; assay type: physicochemical; conditions: cryo-TEM
In short: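 For conventional TEM, samples were drop-cast on carbon-coated copper grids and stained with 2% aqueous uranyl acetate. For cryo-TEM, grids were blotted at 95% humidity and plunged into liquid ethane. Both were imaged at 100 keV.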

## palmitoyl-A4G3(KLAKLAK)2 [KLAK PA]
[1]
  SAXS slope in the low-q range: approximately -2
[2]; compared with PBS treated controls
  alkaline phosphatase levels: significantly lower
[2]; mice
  blood glucose levels: significantly higher
[3]
  diffusion coefficient of KLAK PA (peak at 2.83 ppm): 0.69×10^−10 m^2/s
[4]; plasma fluorescence, mice
  observed plasma half-lives: on the order of several hours
[4]; tumor bearing mice, IVIS
  tissue localization of fluorescence: predominantly localized to liver and kidney
[5]
  fiber diameter: roughly 10 nm
  fiber length: several hundred
